In ChEMBL document CHEMBL3751707, “Silicon Incorporated Morpholine Antifungals: Design, Synthesis, and Biological Evaluation” (ACS Med Chem Lett, 2015):
Converted amounts (≈) assume the structure as drawn.

Experiments:
Candida albicans [1] = assay: Antifungal activity against Candida albicans ATCC 10231 after 24 to 36 hrs by broth microdilution method; type: functional, organism-based
Summary of the method: (§1)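 CLSI broth microdilution against yeasts (M27-A3) and filamentous fungi (M38-A2). Read-outs: IC50 (concentration giving 50% growth inhibition), MIC, and MFC (minimum fungicidal concentration), all in μg/mL. Assay done twice in triplicate.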

Candida albicans [2] = assay: Antifungal activity against Candida albicans ATCC 24433 after 72 hrs by broth microdilution method; type: functional; settings: ATCC 24433, 72 h; summary of the method: as §1
Candida albicans [3] = assay: Antifungal activity against Candida albicans ATCC 10231 after 72 hrs by broth microdilution method; type: functional; settings: ATCC 10231, 72 h; summary of the method: as §1
Cryptococcus neoformans [4] = assay: Antifungal activity against Cryptococcus neoformans ATCC 34664 after 24 to 36 hrs by broth microdilution method; type: functional, organism-based; summary of the method: as §1
Candida albicans [5] = assay: Antifungal activity against Candida albicans ATCC 24433 after 24 to 36 hrs by broth microdilution method; type: functional, organism-based; summary of the method: as §1
Nakaseomyces glabratus [6] = assay: Antifungal activity against Candida glabrata NCYC 388 after 72 hrs by broth microdilution method; type: functional; settings: NCYC 388, 72 h; summary of the method: as §1
Candida tropicalis [7] = assay: Antifungal activity against Candida tropicalis ATCC 750 after 72 hrs by broth microdilution method; type: functional; settings: ATCC 750, 72 h; summary of the method: as §1
Candida tropicalis [8] = assay: Antifungal activity against Candida tropicalis ATCC 750 after 24 to 36 hrs by broth microdilution method; type: functional, organism-based; summary of the method: as §1
[9] = Metabolic stability in human liver microsomes after 30 mins by LC-MS/MS analysis; type: ADME; settings: read-out: Stability
Summary of the method: (§2)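 Test compounds were incubated 30 min with liver microsomes (human or mouse, per line), and values are reported as % metabolic stability after 30 min.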

Cryptococcus neoformans [10] = assay: Antifungal activity against Cryptococcus neoformans ATCC 34664 after 72 hrs by broth microdilution method; type: functional; settings: ATCC 34664, 72 h; summary of the method: as §1
Aspergillus niger [11] = assay: Antifungal activity against Aspergillus niger ATCC 10578 after 48 hrs by broth microdilution method; type: functional, organism-based; settings: ATCC 10578, 48 h; summary of the method: as §1
[12] = Toxicity in human RBC assessed as hemolysis upto 128 ug/ml; type: cell-based; settings: erythrocyte
[13] = Metabolic stability in mouse liver microsomes after 30 mins by LC-MS/MS analysis; type: ADME; settings: read-out: Stability; summary of the method: as §2
Aspergillus niger [14] = assay: Antifungal activity against Aspergillus niger ATCC 10578 after 72 hrs by broth microdilution method; type: functional; settings: ATCC 10578, 72 h; summary of the method: as §1
Nakaseomyces glabratus [15] = assay: Antifungal activity against Candida glabrata NCYC 388 after 24 to 36 hrs by broth microdilution method; type: functional, organism-based; summary of the method: as §1

SMILES: CC(Cc1ccc(C(C)(C)C)cc1)CN1CCCCC1 (configuration not stated) [FENPROPIDIN]
- IC50 (Candida albicans [1]): 0.27 µg/mL (≈ 0.987 µM)
- MIC (Candida albicans [1]): 1 µg/mL (≈ 3.66 µM)
- MFC (Candida albicans [2]): 0.5 µg/mL (≈ 1.83 µM)
- MFC (Candida albicans [3]): 2 µg/mL (≈ 7.31 µM)
- IC50 (Cryptococcus neoformans [4]): 0.22 µg/mL (≈ 0.804 µM)
- MIC (Cryptococcus neoformans [4]): 1 µg/mL (≈ 3.66 µM)
- IC50 (Candida albicans [5]): 0.19 µg/mL (≈ 0.695 µM)
- MIC (Candida albicans [5]): 0.25 µg/mL (≈ 0.914 µM)
- MFC (Nakaseomyces glabratus [6]): 16 µg/mL (≈ 58.5 µM)
- MFC (Candida tropicalis [7]): 256 µg/mL (≈ 936 µM)
- IC50 (Candida tropicalis [8]): 0.125 µg/mL (≈ 0.457 µM)
- MIC (Candida tropicalis [8]): 4 µg/mL (≈ 14.6 µM)
- remaining at 0.5 h [9]: 34.4%
- MFC (Cryptococcus neoformans [10]): 32 µg/mL (≈ 117 µM)
- IC50 (Aspergillus niger [11]): 16 µg/mL (≈ 58.5 µM)
- MIC (Aspergillus niger [11]): 32 µg/mL (≈ 117 µM)
- Activity [12]: Non-toxic
- remaining at 0.5 h [13]: 1.1%
- MFC (Aspergillus niger [14]): 128 µg/mL (≈ 468 µM)
- IC50 (Nakaseomyces glabratus [15]): 0.1 µg/mL (≈ 0.366 µM)
- MIC (Nakaseomyces glabratus [15]): 0.5 µg/mL (≈ 1.83 µM)

SMILES: CC(Cc1ccc([Si](C)(C)C)cc1)CN1CCS(=O)(=O)CC1 (configuration not stated)
- MIC (Candida albicans [1]): ≥ 256 µg/mL
- MFC (Candida albicans [2]): ≥ 256 µg/mL
- MFC (Candida albicans [3]): ≥ 256 µg/mL
- MIC (Cryptococcus neoformans [4]): ≥ 256 µg/mL
- MIC (Candida albicans [5]): ≥ 256 µg/mL
- MFC (Nakaseomyces glabratus [6]): ≥ 256 µg/mL
- MFC (Candida tropicalis [7]): ≥ 256 µg/mL
- MIC (Candida tropicalis [8]): ≥ 256 µg/mL
- MFC (Cryptococcus neoformans [10]): ≥ 256 µg/mL
- MIC (Aspergillus niger [11]): ≥ 256 µg/mL
- MFC (Aspergillus niger [14]): ≥ 256 µg/mL
- MIC (Nakaseomyces glabratus [15]): ≥ 256 µg/mL

SMILES: OC(Cn1cncn1)(Cn1cncn1)c1ccc(F)cc1F [FLUCONAZOLE]
- IC50 (Candida albicans [1]): 4.21 µg/mL (≈ 13.7 µM)
- MIC (Candida albicans [1]): 8 µg/mL (≈ 26.1 µM)
- MFC (Candida albicans [2]): 4 µg/mL (≈ 13.1 µM)
- MFC (Candida albicans [3]): 16 µg/mL (≈ 52.2 µM)
- IC50 (Cryptococcus neoformans [4]): 4.6 µg/mL (≈ 15 µM)
- MIC (Cryptococcus neoformans [4]): 32 µg/mL (≈ 104 µM)
- IC50 (Candida albicans [5]): 0.73 µg/mL (≈ 2.38 µM)
- MIC (Candida albicans [5]): 2 µg/mL (≈ 6.53 µM)
- MFC (Nakaseomyces glabratus [6]): > 256 µg/mL
- MFC (Candida tropicalis [7]): > 256 µg/mL
- IC50 (Candida tropicalis [8]): 64 µg/mL (≈ 209 µM)
- MIC (Candida tropicalis [8]): > 256 µg/mL
- MFC (Cryptococcus neoformans [10]): > 256 µg/mL
- IC50 (Aspergillus niger [11]): > 256 µg/mL
- MIC (Aspergillus niger [11]): > 256 µg/mL
- MFC (Aspergillus niger [14]): > 256 µg/mL
- IC50 (Nakaseomyces glabratus [15]): 16 µg/mL (≈ 52.2 µM)
- MIC (Nakaseomyces glabratus [15]): 128 µg/mL (≈ 418 µM)

SMILES: CCN(CC)CC(C)Cc1ccc([Si](C)(C)C)cc1 (configuration not stated)
- IC50 (Candida albicans [1]): 0.57 µg/mL (≈ 2.05 µM)
- MIC (Candida albicans [1]): 2 µg/mL (≈ 7.21 µM)
- MFC (Candida albicans [2]): 32 µg/mL (≈ 115 µM)
- MFC (Candida albicans [3]): 4 µg/mL (≈ 14.4 µM)
- IC50 (Cryptococcus neoformans [4]): 1.5 µg/mL (≈ 5.4 µM)
- MIC (Cryptococcus neoformans [4]): 4 µg/mL (≈ 14.4 µM)
- IC50 (Candida albicans [5]): 3.75 µg/mL (≈ 13.5 µM)
- MIC (Candida albicans [5]): 8 µg/mL (≈ 28.8 µM)
- MFC (Nakaseomyces glabratus [6]): > 256 µg/mL
- MFC (Candida tropicalis [7]): 256 µg/mL (≈ 922 µM)
- IC50 (Candida tropicalis [8]): 4.85 µg/mL (≈ 17.5 µM)
- MIC (Candida tropicalis [8]): 16 µg/mL (≈ 57.7 µM)
- MFC (Cryptococcus neoformans [10]): 32 µg/mL (≈ 115 µM)
- IC50 (Aspergillus niger [11]): 64 µg/mL (≈ 231 µM)
- MIC (Aspergillus niger [11]): 256 µg/mL (≈ 922 µM)
- MFC (Aspergillus niger [14]): > 256 µg/mL
- IC50 (Nakaseomyces glabratus [15]): 1.85 µg/mL (≈ 6.67 µM)
- MIC (Nakaseomyces glabratus [15]): 4 µg/mL (≈ 14.4 µM)

SMILES: CC(Cc1ccc([Si](C)(C)C)cc1)CN1CCCCC1 (configuration not stated)
- IC50 (Candida albicans [1]): 0.11 µg/mL (≈ 0.38 µM)
- MIC (Candida albicans [1]): 0.25 µg/mL (≈ 0.863 µM)
- MFC (Candida albicans [2]): 2 µg/mL (≈ 6.91 µM)
- MFC (Candida albicans [3]): 32 µg/mL (≈ 111 µM)
- IC50 (Cryptococcus neoformans [4]): 0.0625 µg/mL (≈ 0.216 µM)
- MIC (Cryptococcus neoformans [4]): 0.125 µg/mL (≈ 0.432 µM)
- IC50 (Candida albicans [5]): 0.12 µg/mL (≈ 0.414 µM)
- MIC (Candida albicans [5]): 0.25 µg/mL (≈ 0.863 µM)
- MFC (Nakaseomyces glabratus [6]): 8 µg/mL (≈ 27.6 µM)
- MFC (Candida tropicalis [7]): 64 µg/mL (≈ 221 µM)
- IC50 (Candida tropicalis [8]): 1 µg/mL (≈ 3.45 µM)
- MIC (Candida tropicalis [8]): 4 µg/mL (≈ 13.8 µM)
- MFC (Cryptococcus neoformans [10]): 8 µg/mL (≈ 27.6 µM)
- IC50 (Aspergillus niger [11]): 41.2 µg/mL (≈ 142 µM)
- MIC (Aspergillus niger [11]): 64 µg/mL (≈ 221 µM)
- Activity [12]: Non-toxic
- MFC (Aspergillus niger [14]): 128 µg/mL (≈ 442 µM)
- IC50 (Nakaseomyces glabratus [15]): 0.035 µg/mL (≈ 0.121 µM)
- MIC (Nakaseomyces glabratus [15]): 0.125 µg/mL (≈ 0.432 µM)

SMILES: CCC(C)(C)c1ccc(CC(C)CN2CC[Si](C)(C)CC2)cc1 (configuration not stated)
- IC50 (Candida albicans [1]): 0.28 µg/mL (≈ 0.844 µM)
- MIC (Candida albicans [1]): 0.5 µg/mL (≈ 1.51 µM)
- MFC (Candida albicans [2]): 16 µg/mL (≈ 48.2 µM)
- MFC (Candida albicans [3]): 64 µg/mL (≈ 193 µM)
- IC50 (Cryptococcus neoformans [4]): 1.4 µg/mL (≈ 4.22 µM)
- MIC (Cryptococcus neoformans [4]): 2 µg/mL (≈ 6.03 µM)
- IC50 (Candida albicans [5]): 1.68 µg/mL (≈ 5.07 µM)
- MIC (Candida albicans [5]): 4 µg/mL (≈ 12.1 µM)
- MFC (Nakaseomyces glabratus [6]): 4 µg/mL (≈ 12.1 µM)
- MFC (Candida tropicalis [7]): 256 µg/mL (≈ 772 µM)
- IC50 (Candida tropicalis [8]): 13.8 µg/mL (≈ 41.6 µM)
- MIC (Candida tropicalis [8]): 64 µg/mL (≈ 193 µM)
- MFC (Cryptococcus neoformans [10]): 4 µg/mL (≈ 12.1 µM)
- IC50 (Aspergillus niger [11]): 0.16 µg/mL (≈ 0.482 µM)
- MIC (Aspergillus niger [11]): 0.5 µg/mL (≈ 1.51 µM)
- MFC (Aspergillus niger [14]): 64 µg/mL (≈ 193 µM)
- IC50 (Nakaseomyces glabratus [15]): 1.47 µg/mL (≈ 4.43 µM)
- MIC (Nakaseomyces glabratus [15]): 4 µg/mL (≈ 12.1 µM)

SMILES: CC(Cc1ccc(C(C)(C)C)cc1)CN1CC[Si](C)(C)CC1 (configuration not stated)
- IC50 (Candida albicans [1]): 0.31 µg/mL (≈ 0.976 µM)
- MIC (Candida albicans [1]): 0.5 µg/mL (≈ 1.57 µM)
- MFC (Candida albicans [2]): 8 µg/mL (≈ 25.2 µM)
- MFC (Candida albicans [3]): 0.5 µg/mL (≈ 1.57 µM)
- IC50 (Cryptococcus neoformans [4]): 0.875 µg/mL (≈ 2.76 µM)
- MIC (Cryptococcus neoformans [4]): 2 µg/mL (≈ 6.3 µM)
- IC50 (Candida albicans [5]): 1.85 µg/mL (≈ 5.83 µM)
- MIC (Candida albicans [5]): 4 µg/mL (≈ 12.6 µM)
- MFC (Nakaseomyces glabratus [6]): 8 µg/mL (≈ 25.2 µM)
- MFC (Candida tropicalis [7]): 64 µg/mL (≈ 202 µM)
- IC50 (Candida tropicalis [8]): 16 µg/mL (≈ 50.4 µM)
- MIC (Candida tropicalis [8]): 64 µg/mL (≈ 202 µM)
- MFC (Cryptococcus neoformans [10]): 4 µg/mL (≈ 12.6 µM)
- IC50 (Aspergillus niger [11]): 13.8 µg/mL (≈ 43.5 µM)
- MIC (Aspergillus niger [11]): 32 µg/mL (≈ 101 µM)
- Activity [12]: Non-toxic
- MFC (Aspergillus niger [14]): 64 µg/mL (≈ 202 µM)
- IC50 (Nakaseomyces glabratus [15]): 1.52 µg/mL (≈ 4.79 µM)
- MIC (Nakaseomyces glabratus [15]): 4 µg/mL (≈ 12.6 µM)

SMILES: CC(Cc1ccc(C(C)(C)C)cc1)C(=O)NC[Si](C)(C)c1ccccc1 (configuration not stated)
- MIC (Candida albicans [1]): ≥ 256 µg/mL
- MFC (Candida albicans [2]): ≥ 256 µg/mL
- MFC (Candida albicans [3]): ≥ 256 µg/mL
- MIC (Cryptococcus neoformans [4]): ≥ 256 µg/mL
- MIC (Candida albicans [5]): ≥ 256 µg/mL
- MFC (Nakaseomyces glabratus [6]): ≥ 256 µg/mL
- MFC (Candida tropicalis [7]): ≥ 256 µg/mL
- MIC (Candida tropicalis [8]): ≥ 256 µg/mL
- MFC (Cryptococcus neoformans [10]): ≥ 256 µg/mL
- MIC (Aspergillus niger [11]): ≥ 256 µg/mL
- MFC (Aspergillus niger [14]): ≥ 256 µg/mL
- MIC (Nakaseomyces glabratus [15]): ≥ 256 µg/mL
